Experimental data: article PMC8385540 (Journal of natural products, 2013)

Columns and labels:
[1] = molecular target: human cannabinoid CB2 receptor (Homo sapiens, UniProt P34972); experiment: Plate-based assay, inhibition of CB2 receptor internalization; format: cell-based
In short: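 CHO cells stably expressing human CB2, seeded at 2.0 × 10^5 cells/mL in 96-well plates, grown 24 h in DMEM/F12 with 10% FBS. Preincubated 1 h with twofold serial dilutions of test compound (top 10 μM; DMSO <0.1% final), then 1 h with 2 nM [3H]-CP 55,940. Washed, NaOH-lysed, scintillation counted, and normalized to no-compound uptake. IC50 from sigmoid nonlinear fit, means ± SE (n = 6). JD5037 as positive control.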

[2] = molecular target: human cannabinoid CB1 receptor (Homo sapiens, UniProt P21554); experiment: Plate-based assay, inhibition of CB1 receptor internalization; format: cell-based
[3] = molecular target: HRH4 (Homo sapiens, UniProt Q9H3N8); experiment: DiscoveRX gpcrMAX panel, agonist/antagonist; format: cell-based; details: HRH4, antagonist mode; negative inhibition may indicate agonist or PAM activity
[4] = molecular target: T1, RXFP3 (Homo sapiens, UniProt Q9NSD7); experiment: DiscoveRX gpcrMAX panel, agonist/antagonist; format: cell-based; details: RXFP3, antagonist mode; negative inhibition may indicate agonist or PAM activity
T1 sequence (Q9NSD7 1-469): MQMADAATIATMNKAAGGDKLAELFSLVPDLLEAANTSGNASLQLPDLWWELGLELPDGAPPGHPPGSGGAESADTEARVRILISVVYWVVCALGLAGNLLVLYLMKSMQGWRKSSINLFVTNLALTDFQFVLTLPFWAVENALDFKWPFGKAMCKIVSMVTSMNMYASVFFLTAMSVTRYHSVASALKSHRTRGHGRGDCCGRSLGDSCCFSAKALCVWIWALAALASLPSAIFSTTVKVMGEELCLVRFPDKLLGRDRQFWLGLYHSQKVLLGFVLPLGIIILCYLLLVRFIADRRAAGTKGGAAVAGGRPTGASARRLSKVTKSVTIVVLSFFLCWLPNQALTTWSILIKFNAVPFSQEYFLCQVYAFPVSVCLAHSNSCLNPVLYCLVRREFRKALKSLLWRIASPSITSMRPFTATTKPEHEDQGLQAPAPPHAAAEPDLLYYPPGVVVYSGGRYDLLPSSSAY

[5] = tested on: FSH receptor; details: previously reported; cited from earlier work

Chain of human cannabinoid CB2 receptor (P34972 whole entry): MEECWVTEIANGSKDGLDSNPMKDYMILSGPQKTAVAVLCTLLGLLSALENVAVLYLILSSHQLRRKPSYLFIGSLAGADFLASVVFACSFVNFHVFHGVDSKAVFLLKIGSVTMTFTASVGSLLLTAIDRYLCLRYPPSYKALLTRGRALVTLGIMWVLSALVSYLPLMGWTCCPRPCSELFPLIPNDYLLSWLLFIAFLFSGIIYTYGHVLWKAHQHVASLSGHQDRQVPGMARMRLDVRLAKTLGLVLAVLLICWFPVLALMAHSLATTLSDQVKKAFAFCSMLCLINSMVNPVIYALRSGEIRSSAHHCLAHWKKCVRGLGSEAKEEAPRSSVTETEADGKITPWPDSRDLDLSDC
Chain of human cannabinoid CB1 receptor (P21554 whole entry): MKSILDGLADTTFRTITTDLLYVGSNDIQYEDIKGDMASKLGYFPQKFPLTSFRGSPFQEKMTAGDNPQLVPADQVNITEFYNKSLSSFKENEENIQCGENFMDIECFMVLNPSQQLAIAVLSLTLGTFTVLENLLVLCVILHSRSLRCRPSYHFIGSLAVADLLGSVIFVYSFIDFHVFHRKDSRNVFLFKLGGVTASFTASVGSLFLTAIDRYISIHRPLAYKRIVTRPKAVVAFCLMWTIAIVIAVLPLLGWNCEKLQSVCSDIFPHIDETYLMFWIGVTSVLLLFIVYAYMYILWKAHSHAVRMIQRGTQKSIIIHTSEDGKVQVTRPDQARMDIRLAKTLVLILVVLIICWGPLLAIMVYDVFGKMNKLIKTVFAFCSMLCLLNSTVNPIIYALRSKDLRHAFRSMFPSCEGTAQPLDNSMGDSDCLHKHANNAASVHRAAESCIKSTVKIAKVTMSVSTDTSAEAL
Chain of HRH4 (Q9H3N8 whole entry): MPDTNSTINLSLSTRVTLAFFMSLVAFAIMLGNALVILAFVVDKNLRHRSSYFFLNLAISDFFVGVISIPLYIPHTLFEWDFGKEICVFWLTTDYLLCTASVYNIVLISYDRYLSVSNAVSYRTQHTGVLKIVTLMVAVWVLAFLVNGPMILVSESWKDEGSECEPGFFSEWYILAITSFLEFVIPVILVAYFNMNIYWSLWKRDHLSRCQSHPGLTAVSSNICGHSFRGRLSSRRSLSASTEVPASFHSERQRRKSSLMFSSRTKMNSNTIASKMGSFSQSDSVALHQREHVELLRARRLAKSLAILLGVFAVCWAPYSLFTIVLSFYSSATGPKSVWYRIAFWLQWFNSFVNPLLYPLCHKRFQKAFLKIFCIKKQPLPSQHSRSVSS

## C/C=C/C=C/C=C/CC/C=C/C=C/C(=O)NCC(C)C [Compound 7, (2E,4E,8E,10E,12E)-N-isobutyl-2,4,8,10,12-tetradecapentaenamide]
[1]
  antagonism of the CB2 receptor (in words): weak antagonists
[2]
  antagonistic properties against the CB1 receptor (in words): strong antagonistic properties
[3]
  % inhibition: −54%
[4]
  % inhibition: −81%

## C/C=C/C=C/C=C\CC/C=C/C=C/C(=O)NCC(C)(C)O [Compound 4, hydroXy-γ-sanshool]
[2]; C-8 cis-isomer 4 compared with 5
  fold more potent for CB1, 4 vs 5: 10 fold

## CC/C=C/C/C=C\CC/C=C/C=C/C(=O)NCC(C)(C)O [Compound 6, isobungeanool]
[1]
  antagonism of the CB2 receptor (in words): weak antagonists

## C/C=C/C=C/C=C\CC/C=C/C(=O)NCC(C)(C)O [Compound 2, hydroXy-α-sanshool]
[1]; cis configuration at C-6 of 2 compared with 3
  fold increase in activity against the CB2 receptor, 2 vs 3: 2 fold

## CCCCCCCCC/C=C/C=C/C(=O)NCC(C)(C)O [Compound 8, tetrahydrobungeanool]
[1]
  IC50: 1.8 nM

## CCCCCc1cc(O)c2c(c1)OC(C)(C)[C@@H]1CCC(C)=C[C@@H]21 [Δ^9-tetrahydrocannabinol]
[5]
  inhibition of the FSH receptor (in words): specific inhibition

## CC(C)[C@H](N=C(NS(=O)(=O)c1ccc(Cl)cc1)N1C[C@H](c2ccccc2)C(c2ccc(Cl)cc2)=N1)C(N)=O [JD5037, reference compound]
[1]; positive control
  IC50 of positive control, CB2 (in words): within the expected range
[2]; positive control
  IC50 of positive control, CB1 (in words): within the expected range
